The list is not random: actives were taken first. Their share in the collection is about 4%.
BB579 growth dn: reduces growth of yeast BB579 in restrictive medium | actives 0.51% (n = 140,000) | S. cerevisiae BB579 growth, OD615, 48 h | inhibition, % at 10 µM;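 active = inhibition above a set limit, 3 SD over the mean compound inhibition, cut at about 44% in these data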
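System: DeaD yeast strain BB579; buffer or medium: CSMM-D dextrose restrictive medium; technique: OD at 615 nm; schedule: 4 h cell preincubation, 48 h compound exposure, 30 °C humidified; doses: single 10 µM dose; controls: amphotericin B 10 µg/mL, positive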
MDM2 E3 inh: Mdm2 E3 ligase (human) inhibition. actives 0.11% (n = 210,000). cell-based MDM2 ubiquitination luciferase reporter, 2 h; 0 = plate control, 100 = twice control, blank-subtracted. AID 1230. signal enhancement, % at 5 µM;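 active = signal enhancement of 30% or more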;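 also: luminescence tracks abundance of the self-degrading MDM2-luciferase fusion protein; higher signal means inhibition of MDM2 E3 ligase activity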
Target sequence (Q00987 whole entry, looked up, the tested form may be a part): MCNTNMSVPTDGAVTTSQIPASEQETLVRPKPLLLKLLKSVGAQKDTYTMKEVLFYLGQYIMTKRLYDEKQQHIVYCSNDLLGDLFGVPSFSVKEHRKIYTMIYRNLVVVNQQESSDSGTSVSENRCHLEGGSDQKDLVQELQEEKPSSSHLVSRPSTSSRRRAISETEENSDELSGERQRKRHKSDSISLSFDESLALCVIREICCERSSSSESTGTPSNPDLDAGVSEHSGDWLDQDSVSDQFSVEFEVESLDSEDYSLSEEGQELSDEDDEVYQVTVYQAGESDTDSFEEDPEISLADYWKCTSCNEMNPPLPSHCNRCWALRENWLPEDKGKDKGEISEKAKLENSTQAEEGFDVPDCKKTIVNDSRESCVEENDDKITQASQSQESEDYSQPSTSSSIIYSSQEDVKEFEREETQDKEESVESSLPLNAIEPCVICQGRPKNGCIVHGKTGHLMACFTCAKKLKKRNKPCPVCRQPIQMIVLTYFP
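system = mammalian cells stably expressing self-ubiquitinating, self-degrading MDM2 E3–luciferase fusion | quantity = 2000 cells per well seeded | incubation = 4 h cell settling then 2 h compound exposure, 37 °C | signal = SteadyLite luminescence, 15 min reagent step | benchmarks = plate control and blank wells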
Measles CPE: protection of cells from measles virus | Measles virus-infected cells, CPE protection, absorbance | protection (pct of control), % at 4 µM | actives 1.5% (n = 140,000) | AID 841; in the data active = protection mostly above about 24%, no sharp cut-off; inactive = mostly below about 26%
Yeast life ext: yeast lifespan extension; S. cerevisiae growth with nicotinamide, OD615; deaD strain in restrictive glucose medium; inhibition of the nicotinamide effect, % at 10 µM; actives 0.68% (n = 130,000);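 active = inhibition above a set limit, placed 3 SD over the median of all compounds, cut at about 26% in these data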;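 also: 0% = nicotinamide-treated wells and 100% = cells grown without nicotinamide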
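Assay system: engineered S. cerevisiae DeaD replicative-lifespan strain, galactose-grown log-phase cells; medium: restrictive CSMM-D dextrose medium; also added: nicotinamide, 1.5 mM, co-present with compound; schedule: 48 h compound exposure at 30 °C, humidified; detection: absorbance at 615 nm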
Insulin prom inh: TRM-6 insulin promoter activity inhibition | actives 0.9% (n = 130,000) | AID 1273 | TRM-6 cells, insulin promoter-eGFP reporter, imaging; reporter expression induced with tamoxifen | inhibition, % at 2 µM;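 active = inhibition above the mean plus 3 SD, with well images judged a real hit on visual review, cut at about 60% in these data, passing the limit was not always enough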
RAM network inh: yeast RAM network inhibition | actives 1.8% (n = 190,000) | inhibition, % at 50 µM | S. cerevisiae dse1pr::URA3 reporter, 5-FOA growth OD615, 2 d; analog-sensitive cbk1-as2 kinase mutant strain;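 active = inhibition above a set limit, 3 SD over mean compound inhibition, cut at about 8.4% in these data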;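 also: 0% = DMSO-only wells with no growth and 100% = 10 µM 1-NA-PP1 full growth; inhibition rescues growth on 5-FOA so higher OD means more RAM inhibition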
Starred values were filed as active, the others as inactive; i = inactive; / = not tested or not shown.

SMILES	BB579 growth dn	MDM2 E3 inh	Measles CPE	Yeast life ext	Insulin prom inh	RAM network inh
Cc1cc(C(=O)CN2C(=O)NC3(CCCc4sccc43)C2=O)c(C)n1-c1ccc(Cl)cc1 (stereo not drawn)	-18	-7	39*	-1	-4	5
CCOc1cc(NC(=O)c2ccccn2)c(OCC)cc1NC(=O)c1ccccc1	/	-16	/	/	46	9.7*
O=C(O)CCCNc1c(C(=O)Nc2ccc(Cl)cc2)cc([N+](=O)[O-])cc1[N+](=O)[O-]	/	-18	/	/	/	6
Cn1nnnc1SCc1ccc([N+](=O)[O-])cc1	-13	-5	19	3	/	1
Cc1ccc(C(=O)NNC(=S)NC(=O)c2ccc(Cl)cc2)cc1	-32	-36	3	95*	0	1
CCCc1nc2ccccc2[nH]1	-10	-3	9	-6	80*	1
COc1cc(C2C(C#N)=C(N)OC3=C2C(=O)CC(C)(C)C3)ccc1OCCN1CCOCC1 (stereo not drawn)	/	-23	/	/	/	/
O=C(O)CN1CCc2ccccc2C1	/	-1	/	/	/	2
COC(=O)c1cn(Cc2ccccn2)c(=O)c2ccccc12	/	2	/	/	/	2
Cc1oc(-c2cccs2)nc1CN1CCC(CO)(CCOc2ccccc2)CC1	/	-7	/	/	/	1
O=C(CCCSc1ccccc1)Nc1nc(-c2ccccn2)cs1	57*	-12	14	-5	-9	1
Cc1ccc(N=Nc2c(O)n(CN3CCOCC3)c3ccccc23)cc1	-36	-4	21	-18	-3	2
O=S(=O)(Nc1nc(-c2sccc2Cl)cs1)c1cc(Cl)ccc1Cl	-24	-53	8	46*	9	3
CCOC(=O)c1sc2nc(C)[nH]c(=S)c2c1C	/	-25	/	/	79*	0
O=[N+]([O-])c1ccccc1-c1cc(-c2cc(Cl)ccc2O)n[nH]1	96*	1	33	-7	-45	2
CCC(NC(=O)COc1ccc([N+](=O)[O-])cc1)c1ccccc1 (stereo not drawn)	/	-5	/	/	67*	-1
Nc1nc2ccc(N3CCOCC3)cc2s1	-30	-4	24	-10	-11	2
Cc1ccccc1CN(c1ccc(C(=O)N/N=C/c2ccc(OCC(N)=O)cc2)cc1)S(C)(=O)=O	/	/	/	/	/	6
O=C(O/N=C\c1ccc(N2CCCCC2)c([N+](=O)[O-])c1)c1cccc(C(F)(F)F)c1	6	-18	3	-5	18	6
N#Cc1c(N)sc2c1CCN(CCc1ccccc1)C2	-25	2	9	/	i	0
Cc1ccc(/C=C2\SC(=S)N(CC(=O)Nc3ncc(Cc4ccccc4Cl)s3)C2=O)cc1	-37	-14	6	-22	-28	5
O=C(c1ccccc1)C1C(c2ccccc2)C1[N+](=O)[O-] (stereo not drawn)	/	-15	/	/	/	/
COC(=O)c1ccc(S(=O)(=O)N2CCCCCC2)cc1	-22	-12	12	2	-9	1
CC1=NNC(=O)C1C(c1cccc(O)c1)C(C#N)C#N (stereo not drawn)	/	-10	/	/	/	/
Cc1nc(-c2ccccc2)sc1C(=O)O	/	-15	/	/	/	0
SMILES	BB579 growth dn	MDM2 E3 inh	Measles CPE	Yeast life ext	Insulin prom inh	RAM network inh
COc1ccc(Nc2nc(S(=O)(=O)c3ccc(C)cc3)c(Cl)s2)cc1	-10	-12	7	-1	/	6
COc1ccc(C(=O)CN2Cc3ccccc3C2=N)cc1	/	-11	/	/	/	/
O=C(NCCc1c[nH]c2ccccc12)c1cccnc1	-21	-18	74*	-6	-20	-1
O=C(/C=N/O)Nc1ccc2sc3ccccc3c2c1	/	-12	/	/	/	/
O=C(Nc1ccccc1)N1CC=C(c2ccccc2)CC1	-9	-11	6	-11	75*	0
CC(C)n1c(SCC(=O)N2CCCC2)nc2c1c(=O)n(C)c(=O)n2C	-40	-17	33*	-8	/	-1
CN(C)/C=C(/C(=O)c1ccc(Cl)cc1)n1cncn1	/	-15	/	/	/	3
Cc1ccc(NC(=O)CN(C)S(=O)(=O)c2cccc3cccnc23)cc1	15	-14	49*	-9	/	1
O=C(O)c1cccc(NS(=O)(=O)c2cccc3nsnc23)c1	-47	-12	3	-1	7	0
CN(C)/C=C(/C#N)C(=O)c1cccc(Oc2ccc(C(C)(C)C)cc2)c1	-68	-14	20	2	-4	6
CCCCOc1ccc(C(=O)N/C(=C/C=C/c2ccccc2)C(=O)NCCO)cc1	-23	1	7	5	0	1
Cc1cccc(N2CCN(C(=S)c3ccc(-c4ccccc4[N+](=O)[O-])o3)CC2)c1	-65	0	15	4	11	11*
COc1ccc(C)cc1-n1nnnc1SC/C(O)=C(\C#N)c1nc2ccccc2[nH]1	-4	-27	0	-2	50	9.1*
CCOc1ccccc1C1C2C(=O)N(c3ccccc3)C(=O)C2ON1c1ccccc1 (stereo not drawn)	18	5	47*	-12	57	-1
CCOc1ccc(-n2nnnc2-c2nc3ccccc3s2)cc1	-3	-50	26*	-1	-40	1
CCC(C)NC(=O)C1CCN(S(=O)(=O)c2cccc3cccnc23)CC1 (stereo not drawn)	49*	3	9	-7	/	1
Fc1ccc(C2=Nn3c(nnc3-c3n[nH]c4c3CCC4)SC2)cc1	-56	-5	36*	-8	/	1
N/C(Cc1ccc(Cl)c(Cl)c1)=N\OC(=O)c1cccs1	66*	14	9	-12	11	0
CCC(c1nc2ccccc2c(=O)n1CCN1CCOCC1)N1C(=O)c2ccccc2C1=O (stereo not drawn)	-18	-14	14	-8	66*	1
Nc1ccc(O)c2c1C(=O)c1ccccc1C2=O	69*	-7	20	-5	-14	3
CNC(=S)N(Cc1cc2cc(OC)c(OC)cc2[nH]c1=O)C1CCCC1	/	4	/	/	/	0
COc1ccc(NC(=O)Cn2c(=O)n(CC3CCCO3)c(=O)c3ccccc32)c(OC)c1 (stereo not drawn)	/	-1	/	/	/	5
O=C(O)CCc1nnc(SCC(=O)Nc2cccc(C(F)(F)F)c2)[nH]c1=O	/	-41	/	/	-108	1
COC(=O)c1c(O)c2ccccc2[nH]c1=O	-24	-4	8	41*	7	0
Cc1nc(-c2ccc(S(=O)(=O)NCc3cccnc3)s2)cs1	/	-1	/	/	/	/
CC(=O)C(=Cc1ccc(C(=O)O)cc1)C(C)=O	/	-9	/	/	/	3

High-throughput results (PubChem)
